High-throughput results (PubChem)
KCNK3 inh: human KCNK3 channel inhibition, primary screen; CHO-KCNK3 thallium flux, FluxOR fluorescence; hits give low values; B-score at 10 µM; 340,000 tested, 0.84% active;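 active means B-score under library mean minus 4 SD, starting fluorescence ratio at most library mean plus 5 SD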;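 further: more negative B-score means stronger inhibition of thallium flux through KCNK3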
Kir21 inh: Kir2.1 (mouse) channel inhibition; P35561; B-score at 10 µM; 310,000 tested, 0.85% active; AID 1672; HEK293-Kir2.1, FluxOR thallium flux fluorescence; hits give low values;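 active means fluorescence ratio B-score at or below minus 3 SD of library scores, with starting-brightness B-score within 2 SD, cut at about -4.2 in these data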;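 further: channel flux triggered by added potassium and thallium sulfate stimulus; B-score of peak minus minimum fluorescence over baseline after thallium stimulus; more negative B-score means stronger Kir2.1 block with less thallium influx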
KCNQ1 inh: inhibitors of human KCNQ1 potassium channel; 310,000 tested, 1.3% active; B-score at 10 µM; CHO-K1 KCNQ1, FluxOR thallium flux fluorescence; hits give high values; AID 2642;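 active means compounds whose thallium flux B-score, printed positive for inhibition, exceeds three library SD while starting fluorescence stays within three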;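 further: channel opened by potassium depolarization with thallium stimulus after 20 min compound exposure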
Target sequence (P51787 whole entry, looked up): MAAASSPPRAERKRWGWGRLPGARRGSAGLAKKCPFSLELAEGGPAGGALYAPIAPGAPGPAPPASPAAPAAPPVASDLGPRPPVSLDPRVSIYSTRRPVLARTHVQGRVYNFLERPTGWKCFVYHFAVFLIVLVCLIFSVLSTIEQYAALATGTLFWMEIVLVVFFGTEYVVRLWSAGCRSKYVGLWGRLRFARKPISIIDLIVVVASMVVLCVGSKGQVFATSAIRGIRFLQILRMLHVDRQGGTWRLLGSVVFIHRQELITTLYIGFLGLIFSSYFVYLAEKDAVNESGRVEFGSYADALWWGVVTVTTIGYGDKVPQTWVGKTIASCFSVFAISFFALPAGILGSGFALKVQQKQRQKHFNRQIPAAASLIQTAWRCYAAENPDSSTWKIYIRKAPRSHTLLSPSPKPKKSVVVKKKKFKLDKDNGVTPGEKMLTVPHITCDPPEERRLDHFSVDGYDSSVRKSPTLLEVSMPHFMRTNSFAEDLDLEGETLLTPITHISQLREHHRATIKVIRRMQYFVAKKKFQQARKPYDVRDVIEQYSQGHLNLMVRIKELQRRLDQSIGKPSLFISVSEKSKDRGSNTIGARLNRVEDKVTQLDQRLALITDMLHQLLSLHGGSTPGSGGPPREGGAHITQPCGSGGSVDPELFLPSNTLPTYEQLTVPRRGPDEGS
hERG protect: shields human hERG channel from block by proarrhythmic agents | Q12809 | CHO-hERG, FluxOR thallium flux, dofetilide IC70 present | activation (rescue from dofetilide block), less the hit threshold, % at 10 µM | 310,000 tested, 0.51% active;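 active means activation above the mean of controls blocked by dofetilide plus 5 SD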;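 further: thallium influx through hERG after potassium depolarization seen as dye fluorescence rise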
KCNQ1 pot: potentiates or activates the human KCNQ1 potassium channel; CHO-K1 KCNQ1, thallium flux FluxOR fluorescence; hits give high values; P51787; 310,000 tested, 0.35% active; B-score at 10 µM;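 active means fluorescence ratio B-score, a plate-corrected score, at least three library SD, with initial intensity B-score within 5 SD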
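Schedule – 37 °C overnight plating, 90-min dark dye load, 20-min compound pretreatment · System – stable KCNQ1 CHO-K1 line · Probe or stimulus – thallium- and potassium-containing depolarizing buffer · Measured by – kinetic FluxOR fluorescence, 10 s baseline plus 110 s post-stimulus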
KCNK9 inh: human KCNK9 channel inhibition | Q9NPC2 | HEK293 KCNK9, FluxOR thallium flux fluorescence; hits give low values | B-score at 10 µM | 310,000 tested, 1.2% active;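 active means ratio B-score over 3 SD below the library mean, with starting fluorescence within 5 SD of its mean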;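 further: negative B-score means less thallium flux so channel inhibition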
KCNK9 block conf: human KCNK9 inhibitor confirmation; shares compounds with KCNK9 inh; HEK293 KCNK9 cells, FluxOR thallium flux fluorescence; inhibition, % at 10 µM; 4,900 tested, 43% active; AID 492992;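 active means thallium signal inhibited by more than 5 SD of the compound-free buffer control wells, on both duplicate plates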;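 further: 0% = assay buffer control wells without compound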
Kir2-1 spec: selectivity of KCNK9 modulators against mouse Kir2.1 | inhibition, % at 10 µM | shares compounds with KCNK9 inh | 4,900 tested, 4% active | Kir2.1 cells, FluxOR thallium flux fluorescence;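 active means thallium signal drop more than 5 SD beyond the mean of the no-compound control wells, seen in both duplicate plates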;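 further: signal is fluorescence rise after thallium addition divided by baseline fluorescence; plate controls were assay buffer only for no effect and full block by chlorpromazine control for full effect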
HEK293 Tl ctr: second check of KCNK9 modulator effects in non-induced HEK293 cells; shares compounds with KCNK9 inh; FluxOR thallium flux; inhibition, % at 10 µM; 4,900 tested, 40% active; AID 492997;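 active means thallium signal drop beyond 5 SD of the untreated control mean, on both duplicate plates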;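 further: plate controls were buffer only IC0 wells for no effect and SID17386958 at its maximal inhibitory level for full effect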
An asterisk follows results filed as active; i = inactive; · = not tested or not shown. Most compounds without a hit are left out; they make up all but 3.7% or so of the library.

SMILES	KCNK3 inh	Kir21 inh	KCNQ1 inh	hERG protect	KCNQ1 pot	KCNK9 inh	KCNK9 block conf	Kir2-1 spec	HEK293 Tl ctr
CC(C)c1ccc(-n2c(-c3ccccc3)c[n+]3c2CCc2ccccc2-3)cc1	i	-14*	i	-49	i	-16*	72%*	75%*	32%*
CCOc1ccc(Oc2ccc(NC(=O)[C@@H](NC(N)=O)[C@@H](C)CC)cc2)cc1	i	-1.5	i	-14	i	i	·	·	·
COc1ccccc1N(C)S(=O)(=O)c1ccc(C(=O)Nc2cc(F)ccc2C)cc1	i	·	·	·	·	·	·	·	·
C/C(=N\N(c1ccccc1)c1ccccc1)c1ccc(N)cc1	i	-0.29	i	-15	i	i	·	·	·
COc1cccc(COC(=O)C2CCN(S(=O)(=O)c3ccc(C)cc3C)CC2)c1OC	i	-0.12	i	-12	i	i	i	i	i
CC(C)NC(=O)c1onc(CSc2nc3ccccc3[nH]2)c1C(=O)NC(C)C	i	-1.4	i	-15	i	i	·	·	·
Cc1ccc2cccc(N=Cc3c(C)[nH]n(-c4ccccc4)c3=O)c2n1	i	-0.02	i	-2	i	-10*	47%*	i	i
CC1CCN(C(=O)CN(c2ccc(Cl)c(C(F)(F)F)c2)S(C)(=O)=O)CC1	i	-1.2	i	-7	i	i	·	·	·
O=C(CSc1cccc2cccnc12)Nc1cc(C(=O)O)cc(C(=O)O)c1	i	-0.64	i	-6	i	i	·	·	·
O=C(NCc1cccc(F)c1)C1CCC(=O)N(C2CC2)C1 (stereo unspecified)	i	1.1	i	-3	i	i	·	·	·
CN(c1ccccc1)S(=O)(=O)c1ccc(NC(=O)c2ccccc2)cc1	i	-0.78	i	-10	i	i	·	·	·
CC(C)(C)C(=O)NC(=S)N1CCc2ccccc21	i	-1.6	i	-5	i	i	·	·	·
CCOC(=O)c1ccc(Oc2nc(N(C)C)nc(N(C)C)n2)cc1	i	-1.2	i	-1	i	i	·	·	·
Cc1ccc(S(=O)(=O)NN2C(=O)/C(=C\c3ccc(Cl)cc3)SC2=S)cc1	i	1.7	i	-2	i	i	·	·	·
COc1ccccc1C(=O)COC(=O)c1cccc(S(=O)(=O)N2CCCC2)c1	i	1.3	i	-17	i	i	·	·	·
COc1ccc(/C=C/C(=O)Nc2ccc(C)c(S(=O)(=O)N3CCOCC3)c2)cc1	i	·	·	·	·	·	·	·	·
CCOC(=O)C1=C(C)Nc2ccccc2N=C1NC(=O)c1ccc(Cl)c(S(=O)(=O)N2CCCC2)c1	i	-0.1	i	-8	i	i	·	·	·
Cc1nc2cc(-c3cccc(F)c3)nn2c(C)c1CCC(=O)NC(C)CCc1ccco1 (stereo unspecified)	i	2.3	i	-4	i	i	·	·	·
CCOC(=O)[C@@H]1[C@H]2COc3ccc(Br)cc3[C@@H]2N2C(=O)N(c3ccc(C(F)(F)F)cc3)C(=O)[C@@]12C	i	-0.92	i	-5	i	-12*	74%*	i	41%*
CCc1nnc(NC(=O)CSc2nnc(-c3ccccc3OC)n2-c2ccccc2)s1	i	2	i	-16	i	-17*	68%*	i	32%*
CCOC(=O)C1CCN(c2ncnc3c(C)csc23)CC1	i	0.28	i	-4	i	i	·	·	·
Cc1[nH]n(C2=NCCS2)c(=O)c1N=Nc1ccccc1	i	-0.12	i	-16	i	-12*	i	i	32%*
Cc1ccsc1CN(C)CC(=O)NCC(=O)Nc1ccc(F)c(F)c1F	i	·	·	·	·	·	·	·	·
COc1ccccc1C/C(N)=N/OC(=O)COc1ccc2ccccc2c1	i	-0.02	i	-5	i	i	i	i	i
CCN(CC)S(=O)(=O)c1ccc(N2CCOCC2)c(NC(=O)c2ccc3ccccc3c2)c1	i	0.02	i	-3	i	-9.9*	i	i	28%*
SMILES	KCNK3 inh	Kir21 inh	KCNQ1 inh	hERG protect	KCNQ1 pot	KCNK9 inh	KCNK9 block conf	Kir2-1 spec	HEK293 Tl ctr
CCC(C)(C)n1nnnc1C(c1ccncc1)N1CCC(Cc2ccccc2)CC1 (stereo unspecified)	i	-0.67	i	-3	i	i	·	·	·
CCOc1ccc(N(C)Cc2cc(=O)oc3ccc(OCC)cc23)cc1	i	-0.15	i	-4	i	-11*	42%*	i	32%*
CN1CCN(C(=O)C2CCCN(S(=O)(=O)c3ccc(Cl)cc3)C2)CC1 (stereo unspecified)	i	-1.2	i	-11	i	i	·	·	·
COc1cccc(OCc2cc(C(=O)N3CCN(c4ccccc4OC)CC3)no2)c1	i	-0.41	i	-10	i	i	·	·	·
COc1cccc(C(=O)C2CCCN(Cc3cccn3-c3ccccn3)C2)c1 (stereo unspecified)	i	-1.8	i	-23	i	i	·	·	·
O=C(Nc1cccc(-c2csc(-c3ccccc3)n2)c1)c1cccs1	i	1.5	i	-6	i	-12*	45%*	i	i
CC(=O)C1=C(C)NC(SCC(N)=O)=C(C#N)C1c1ccco1 (stereo unspecified)	i	0.01	i	-5	i	i	·	·	·
Cc1ccc2[nH]c(CN3CCC(CO)(CC4CCCCO4)CC3)c(C)c2c1 (stereo unspecified)	i	-0.08	i	-16	i	i	·	·	·
CS(=O)(=O)Nc1cccc(-c2cnc3ccccc3n2)c1	i	0.05	i	-8	i	i	·	·	·
O=C(CSc1nnc(NC(=O)C2CC2)s1)NCc1ccc(F)cc1	i	0.12	i	-10	i	i	·	·	·
Cc1ccc(C(=O)NCCSc2c(C)[nH]c3ccccc23)cc1[N+](=O)[O-]	i	-1.1	i	-12	i	i	·	·	·
O=C(OC1CCN(c2ncc(C(F)(F)F)cc2Cl)CC1)c1ccc(Cl)cc1	i	0.26	i	-9	i	i	i	i	i
Cn1cc(/C=C(\NC(=O)c2ccccc2Cl)C(=O)NCCCn2ccnc2)c2ccccc21	i	0.13	i	-13	i	i	·	·	·
